Hit rate of the full screen: of about 310,000 compounds, about 1,400 (0.45%) were called active.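 How the source made its calls: active means calcium response B-score plate-corrected fluorescence ratio at least 3 library SD, with starting fluorescence B-score inside 5 SD; inactive means the rest.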 Only a selection was taken, and actives are over-represented in it overall.

Mas-related G-protein coupled receptor member X1 (Homo sapiens), sequence (Q96LB2 whole entry, looked up): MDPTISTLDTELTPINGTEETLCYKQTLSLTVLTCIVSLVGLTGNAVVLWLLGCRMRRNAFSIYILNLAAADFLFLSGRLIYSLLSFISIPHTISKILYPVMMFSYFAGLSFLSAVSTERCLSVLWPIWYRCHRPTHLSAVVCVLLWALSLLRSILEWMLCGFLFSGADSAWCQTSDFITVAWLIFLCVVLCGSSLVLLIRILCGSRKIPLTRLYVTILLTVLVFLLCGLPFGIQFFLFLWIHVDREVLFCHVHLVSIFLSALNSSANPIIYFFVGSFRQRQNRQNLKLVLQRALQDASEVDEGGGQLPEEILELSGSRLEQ

The assay concerns the target Mas-related G-protein coupled receptor member X1 (Homo sapiens) (UniProt Q96LB2). Briefly: agonists of human MrgX1 receptor, primary screen, HEK293 cells, Fluo-4 calcium flux (AID 588627).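 On B-score: B-score of the peak-minus-trough calcium fluorescence change over baseline.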 Conditions: Fluo-4 calcium fluorescence, agonist mode, at 10 µM; active compounds read high. The essentials: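 Material – MrgX1-expressing HEK293 cells · Input – 15,000 cells seeded per well · Dosing – compound as first of three additions · Times – overnight seeding, then 1 h dark dye loading · Measured by – kinetic Fluo-4 NW fluorescence of intracellular calcium · Read-out – B-scored fluorescence response ratio · Benchmarks – positive and negative control wells on each plate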
`CN(c1ccccc1)c1ccc(/C=c2\s/c(=C(/C#N)C(=O)C(C)(C)C)n(Cc3ccco3)c2=O)cc1`: the B-score was 193 (active).
Next, `C/C=C/c1ccc(OCC(=O)OCC(=O)Nc2c(C)nn(-c3ccccc3)c2C)c(OC)c1`: “inactive”; `O=C(N/N=C/c1cc(Br)c(O)c([N+](=O)[O-])c1)C(O)(c1ccccc1)c1ccccc1`: “inactive”.
`Nc1ccccc1SCc1cc([N+](=O)[O-])cc2c1OCOC2`: the B-score result is “inactive”.
On to `O=C(NCc1cccnc1)c1cnc2ccccc2n1`, for which the B-score result is “inactive”.
Next, `COc1ccc2[nH]cc(CCN3C(=O)c4ccc(C(=O)O)cc4C3=O)c2c1`: “inactive”; `CC(Oc1ccc2ccccc2c1)C(=O)NNC(=S)NC(=O)c1ccco1` (stereo not drawn): 69.9 (active); `CCOc1ccc(/C=C/C(=O)N(CC)CC(=O)NCc2cccs2)cc1OC`: “inactive”.
As to `CN(C)Cc1ccc(F)cc1Sc1cc(Cl)ccc1Cl`, the B-score entry was “inactive”.
As for `CC(=O)Nc1ccc(NC(=O)CN2C(=O)COc3ccc(S(=O)(=O)N4CCCCC4)cc32)cc1`, the B-score result was “inactive”.
Then `CCN(CC)C(=O)CSC(Nc1cccc(F)c1)=C(C#N)C#N`, with 39.4 (active); and `COC(=O)Cn1cc(/C=C/[N+](=O)[O-])c2ccccc21`, with 31.6 (active); and `Cc1ccc(CNC(=O)CCC(=O)N2CC(C)Sc3ccccc32)cc1` (stereo not drawn), with “inactive”.
Turning to `Cc1onc(-c2ccccc2)c1C(=O)NNC(=S)NC(=O)c1ccc(F)cc1`, the B-score was 126 (active).
As for `CCC(=O)c1cn(CCOc2ccccc2OC)c2ccccc12`, the B-score result was “inactive”.
Next, `CCn1c(SCc2ccccc2)nc2c(c1=O)SCC2`: “inactive”.
Next, `N=C(N)SCc1cccc2ccccc12`: 36.5 (active); `COc1cccc(-c2ccc(SCC(=O)N3CCN(c4ccccc4)CC3)nn2)c1`: “inactive”; `O=C(COC(=O)c1cccc(Cl)c1)Nc1ccc2[nH]c(=O)[nH]c2c1`: “inactive”.
Then `CCCCN1C(=O)/C(=C2/Sc3ccc(Cl)cc3N2CC)SC1=S`, with 34.9 (active); and `CN(C)Cc1c(C#N)c2ccccc2n1C`, with “inactive”.
Turning to `O=C1/C(=C\c2ccsc2)NC(=S)N1c1ccccc1`, the B-score entry is “inactive”.
Then `COCCNC(=O)C(c1ccc(O)cc1)N(C(=O)CCC(=O)Nc1nccs1)c1ccc(C)cc1` (stereo not drawn), with “inactive”.
Turning to `N#Cc1cc([N+](=O)[O-])ccc1NCC1CCCO1` (stereo not drawn), the B-score entry was “inactive”.
Next, `C=CCN(C(=O)Nc1ccc2oc(C)nc2c1)c1ccccc1`: “inactive”; `O=C1NC(=O)C2C1C(c1ccc([N+](=O)[O-])cc1)=NN2Cc1ccccc1` (stereo not drawn): 42.5 (active).
In the case of `COc1ccc(CNc2ccc3c(c2)CCC3)cc1OC`, the B-score result was “inactive”.
Next, `Cc1ccc(NS(=O)(=O)c2cc3c(cc2C)NC(=O)CO3)cc1`: “inactive”; `O=C(CCN1CCc2ccccc2C(O)(c2ccccc2)C1)c1ccc2c(c1)OCCO2` (stereo not drawn): 29.6 (active).
Then `COc1cc(/C=C(\C#N)c2nc3c(s2)CC(C)CC3)ccc1O` (stereo not drawn), with “inactive”; and `CN(C)/N=C/c1cc(Cl)cc([N+](=O)[O-])c1O`, with “inactive”; and `CCOc1ccc(S(=O)(=O)N2CCC(C(=O)OCc3ccc(OC)cc3)CC2)cc1`, with “inactive”.
Next, `CCN(C(=O)CN1C(=O)/C(=C/c2ccc(F)cc2)SC1=S)C1CCS(=O)(=O)C1` (stereo not drawn): “inactive”.
For `CC(C)OC(=O)CN1C(=O)C(=O)c2ccccc21`, the B-score result was “inactive”.
Consider `O=C(Cc1ccc(Cl)c(Cl)c1)Nc1ccc(SC(F)F)cc1`, for which the B-score entry was “inactive”.
Then `COc1ccc(OC)c(C(=O)c2coc3ccc(OC)cc23)c1`, with “inactive”; and `COc1ccc(C(=O)NC2CCN(C(=S)NCCc3ccccc3)CC2)cc1`, with “inactive”; and `C=CCO/N=C/C1=C(O)C(C(=O)OC)C(C)(C)CC1=O` (stereo not drawn), with “inactive”.
Consider `Cn1c(Cn2nnc3ccccc32)nnc1SCC(=O)c1ccccc1F`, for which the B-score result was “inactive”.
Take `Cn1c(=O)c2cc(S(=O)(=O)NCCC(=O)Nc3ccc(F)cc3F)ccc2n(C)c1=O`: the B-score entry is “inactive”.
In the case of `CN1CCN(C(=O)c2ccc(NS(=O)(=O)c3ccccc3)cc2)CC1`, the B-score entry is “inactive”.
Consider `O=C(C[n+]1ccc2c(c1)nnn2-c1ccccc1)c1ccc(Cl)cc1`, for which the B-score entry is “inactive”.
Turning to `NC(N)=N/N=C/c1ccc(Cl)c([N+](=O)[O-])c1`, the B-score is 28.4 (active).
Next, `CS(=O)(=O)c1sc(C(=O)NC(=S)Nc2ccc(OC(F)(F)F)cc2)c2c1C=CCC2`: “inactive”; `CN(C(=O)CN(CCO)CC(=O)N(C)C(C)(C)Cc1ccccc1)C(C)(C)Cc1ccccc1`: 44.7 (active).
In the case of `COc1cc(/C=C2/C(=O)NN(c3ccc(F)cc3)C2=O)cc([N+](=O)[O-])c1O`, the B-score entry was “inactive”.
Next, `COc1ccc(C(=O)NC(=S)NNC(=O)c2c(-c3ccccc3)noc2C)cc1`: 123 (active).
Next, `CCCc1[nH]nc2c1C(C1CC=CCC1)C(C#N)=C(N)O2` (stereo not drawn): “inactive”.
Next, `CCOc1ccc(NC(=O)c2ccc(NC(=O)CN3C(=O)C(=O)N(CC(C)C)C3=O)cc2)cc1`: “inactive”; `COc1ccc(C2c3ccc(O)cc3Oc3ncn(CCCO)c(=N)c32)cc1OC` (stereo not drawn): “inactive”; `COC(=O)c1cc(S(=O)(=O)N2CCC(C(N)=O)CC2)oc1C`: “inactive”.
`COc1ccc(N2CC(C)Cn3c2nc2c3c(=O)n(Cc3ccccc3F)c(=O)n2C)c(OC)c1` (stereo not drawn): the B-score result is “inactive”.
For the molecule `COc1ccc(C(=O)NC(=S)NC2CCCCC2)cc1`, the B-score result is “inactive”.
In the case of `CCCCN1C(=O)/C(=C2/C=CC=CN2C)SC1=S`, the B-score entry is “inactive”.
For the molecule `O=[N+]([O-])/C=C/c1ccc2c(ccn2Cc2ccccc2)c1`, the B-score was 37.8 (active).
Next, `COc1ccc(/C=C(\NC(=O)c2ccccc2)C(=O)NCCN2CCOCC2)cc1OC`: “inactive”.
Next, `CCOC(=O)c1[nH]c2ccccc2c1N=C(C)N(CC)CC`: “inactive”; `CC(C)CN(Cc1c(O)ccc2c(=O)c(-c3ccccc3)coc12)CC(C)C`: “inactive”; `Cc1ccc(CNC(=O)c2c(-c3ccccc3)noc2C)cc1`: “inactive”.
As for `Cc1ccc(CSCC2Nc3ccc(C(=O)N4CCN(c5ccc(F)cc5)CC4)cc3NC2=O)cc1` (stereo not drawn), the B-score entry is “inactive”.
Next, `CCOC(=O)CCc1c(C)c(C#N)c2[nH]c3ccccc3n2c1=O`: “inactive”; `CCS(=O)(=O)n1nc(-c2ccc(OC)cc2)nc1SC`: “inactive”.
Next, `C=CCn1c(=NC(=O)c2cccs2)sc2cc(NC(C)=O)ccc21`: “inactive”; `CCCc1ccc(OCC(=O)NNC(=S)NC(=O)c2ccco2)cc1`: “inactive”.
On to `COc1cccc(COC(=O)C2CCN(S(=O)(=O)c3ccc(Cl)cc3)CC2)c1OC`, for which the B-score result was “inactive”.
Take `N/C(=N\OC(=O)CCCC(=O)O)c1ncc(C(F)(F)F)cc1Cl`: the B-score result is “inactive”.
Next, `C=CCN1CN(S(=O)(=O)c2ccc(OC)cc2)c2nc3ccccc3nc21`: “inactive”.
In the case of `COc1ccc(C(C[N+](=O)[O-])n2nc(C)cc2C)cc1` (stereo not drawn), the B-score was 46.1 (active).

Source of the values: PubChem BioAssay AID588627 (Johns Hopkins Ion Channel Center, 2011).
